# Bioassay records (PubChem BioAssay)
# CHOP inhibitor: inhibitors of CHOP induction in ER stress response | CHO-K1 CHOP-promoter luciferase, tunicamycin-induced, 15-18 h | inhibition, % at 10 µM | 220,000 tested, 3.8% active | AID 2732;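 active means compounds that reduced the stress-induced luciferase reporter signal by more than about 70% of percent inhibition, limit read from the data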;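 further: 0% = tunicamycin plus vehicle and 100% = wells without tunicamycin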
# NOD2 RIPK2 PPI: NOD2-RIPK2 protein interaction inhibition; AID 624267; O43353; inhibition, % at 4.98 µM; 360,000 tested, 0.38% active; CHO BLA complementation NOD2-RIPK2, CCF4 ratio; in the data active means inhibition above about 21%;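 further: 0% = vehicle only and 100% = reference blocker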
# Target sequence (O43353 whole entry, looked up): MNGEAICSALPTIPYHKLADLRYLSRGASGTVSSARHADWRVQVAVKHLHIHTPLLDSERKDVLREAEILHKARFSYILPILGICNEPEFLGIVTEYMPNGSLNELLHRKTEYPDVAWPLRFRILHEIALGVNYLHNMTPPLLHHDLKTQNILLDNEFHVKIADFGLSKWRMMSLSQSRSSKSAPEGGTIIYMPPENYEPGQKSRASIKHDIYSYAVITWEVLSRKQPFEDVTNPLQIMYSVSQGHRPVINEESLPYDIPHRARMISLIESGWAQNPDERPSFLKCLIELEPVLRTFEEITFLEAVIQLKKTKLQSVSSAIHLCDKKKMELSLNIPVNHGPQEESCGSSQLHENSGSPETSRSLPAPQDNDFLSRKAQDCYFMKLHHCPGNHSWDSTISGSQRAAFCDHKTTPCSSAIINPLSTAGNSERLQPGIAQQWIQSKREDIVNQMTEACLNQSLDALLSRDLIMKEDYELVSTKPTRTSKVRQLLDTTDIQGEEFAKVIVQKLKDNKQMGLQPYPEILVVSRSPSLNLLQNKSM
# UPR CHOP act: activators of apoptotic arm of unfolded protein response (CHOP); 330,000 tested, 0.34% active; activation, % at 10 µM; AID 449763; CHO-CHOP luciferase reporter, UPR activation, luminescence; percent of tunicamycin response over DMSO baseline;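 active means at 10 µM dose, activation of 40% or more, normalized to positive control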;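 further: 100% = tunicamycin at 10 µg/mL and 0% = DMSO alone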
#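 Assay system: CHO cells with stable CHOP pathway luciferase reporter; Buffer or medium: F12 plus 10% serum; Times: 16-18 h cell attachment, then 6 h compound exposure, 37 °C; Signal: luciferase luminescence; Read-out basis: percent activation relative to tunicamycin control; Control set: tunicamycin high control, DMSO low control.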
# UPR XBP1 act: adaptive UPR (XBP1) activation; 330,000 tested, 0.33% active; activation, % at 20 µM; AID 463104; CHO-XBP1 luciferase reporter, IRE1-XBP1 UPR activation, luminescence; percent of tunicamycin response, DMSO as zero;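 active means versus positive control, 20 µM dose yields 30% or more activation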;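 further: 100% = tunicamycin at 10 µg/mL and 0% = DMSO only wells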
#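 Material – CHO cell line with stable XBP1 luciferase reporter · Buffer or medium – F12 plus 10% FBS · Compound – single point, 20 µM final compound, 1% DMSO · Schedule – 16-18 h cell attachment at 37 °C, then 6 h compound exposure · Signal – Steady-Glo luminescence read · Benchmarks – high control tunicamycin 10 µg/mL final, low control DMSO vehicle only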
# TLR9-MyD88 inh: blocks human TLR9 binding to MyD88; Q9NR96+Q99836; CHO BLA complementation TLR9-MyD88, CCF4 FRET ratio; inhibition, % at 4.98 µM; 340,000 tested, 0.21% active; AID 504734;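 active means inhibition above the mean over all tested compounds plus 3 SD, cut at about 21% in these data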;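 further: 0% = DMSO only wells and 100% = clavulanate BLA inhibitor control wells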
# TLR4 MyD88 comp: blocks binding of human TLR4 to MyD88. O00206+Q99836. HeLa CL3-4 TLR4/MyD88 BLA complementation, FRET ratio. inhibition, % at 8.4 µM. 200,000 tested, 0.18% active. AID 861; in the data active means inhibition above about 25%;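 further: 0% = vehicle and 100% = reference inhibitor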
# Numbers without * were called inactive; x = no result given; ! = not active in a repeat. Shown is part of a subset that was picked to be rich in hits.
SMILES,CHOP inhibitor,NOD2 RIPK2 PPI,UPR CHOP act,UPR XBP1 act,TLR9-MyD88 inh,TLR4 MyD88 comp
CCC(=O)N1CCN(c2nc(-c3ccccc3)c3c(c2C#N)CCCC3)CC1,73.2*,-0.1,0.2,2.7,-5.5,1.6
CC1(C)OC(=O)C(=Cc2ccc(-c3ccc(S(N)(=O)=O)cc3)o2)C(=O)O1,100.4*,-9.5,0.2,1.2,14.4,9.2
O=C(CCc1ccccc1)NC(c1cccs1)c1cc(Cl)c2cccnc2c1O (stereo not drawn),89.4*,3.6,x,x,0.8,0.5
Oc1cccc(-c2nc3ccc4ccccc4c3c3c2CCC3)c1,81.8*,-16.8,4.0,2.8,-4.0,-5.9
CC1CCCCN1S(=O)(=O)c1ccc(C(=O)Nc2nnc(-c3ccccc3Cl)o2)cc1 (stereo not drawn),77.3*,0.5,13.2,1.4,-8.7,3.0
O=C(COc1cccc(Br)c1)N/N=C/C(=O)c1ccccc1,79.7*,-1.2,-0.4,-0.5,-4.6,-1.5
CCOC(=O)c1sc(/N=C/c2ccc(O)cc2O)cc1C,94.4*,-2.1,10.5,4.7,0.2,-10.7
O=C1c2ccccc2C(Nc2ccc(Cl)cn2)N1Cc1ccccc1 (stereo not drawn),80.3*,-9.1,0.1,-1.6,-7.7,1.3
Cc1cc(C(=O)CSc2nnc3ccccn23)c(C)n1-c1ccccc1,72.9*,-15.7,-9.6,-8.2,2.9,2.9
CON/C=C(\C=Nc1ccc(Cl)cc1Cl)c1ncc(C(F)(F)F)cc1Cl,-24.6,-1.9,-0.5,1.3,-12.7,-2.7
Cc1ccc(C)c(NC(=O)C(Sc2nc3ccc(C)cc3[nH]2)c2ccccc2)c1 (stereo not drawn),73.2*,6.3,-1.2,1.1,-5.6,-5.1
CCN(CC)CCN1CCN(c2cncc(-c3ccc4ccccc4c3)n2)CC1,x,-5.7,x,x,x,x
CC(C)COP(=O)(OCC(C)C)C(Nc1ccccc1)c1ccc(F)cc1 (stereo not drawn),75.3*,8.7,-1.3,-1.0,-1.2,6.7
CC(C)c1ccc(/C=N/NC(=O)c2nnn(-c3nonc3N)c2CSC2=NCCS2)cc1,74.1*,-1.4,4.1,1.3,-8.3,-6.1
N#C/C(=C\c1cn(Cc2ccccc2C#N)c2ccccc12)C(=O)NCc1cccs1,6.3,x,-0.8,1.6,x,-6.0
Cc1ccc(-c2nc3c(c(=O)c4ccccc4n3C)c(=O)n2-c2ccc(F)cc2)cc1,8.2,-5.4,3.2,-3.8,2.0,x
CCOC(=O)C1CCN(C(=O)CSCc2nc(-c3ccc(OCC)cc3)oc2C)CC1,76.7*,-5.4,0.0,5.4,-10.3,-8.6
CCOC(=O)C1=C(C)N=C2c3ccccc3C(=O)C2C1c1ccc(Cl)cc1 (stereo not drawn),87.9*,-13.8,1.3,25.2,-6.7,-12.1
O=C(NCC1CCCO1)c1ccc(NC(=O)c2cc(F)c(F)cc2Cl)cc1 (stereo not drawn),x,14.0,1.0,-6.2,9.3,x
Cc1ccc(NC(=S)Nc2ccc3nc(-c4ccccn4)c(-c4ccccn4)nc3c2)cc1C,-4.3,31.8*,x,x,14.2,0.6
Cc1ccc(NC(=O)CCNC(=O)c2ccco2)cc1Cl,x,4.2,1.0,0.9,8.7,x
Fc1ccc(C2Nc3cccc4cccc(c34)N2)cc1,x,-3.7,2.1,-2.9,-9.8,x
CSc1cccc(NC(=O)C2CCN(C(=O)c3ccccc3C)CC2)c1,13.0,4.6,3.0,-1.8,-1.8,-14.1
Fc1ccc2[nH]c3c(N4CCc5ccccc5C4)ncnc3c2c1,73.2*,-4.6,7.7,0.2,x,x
COc1ccccc1CCNCc1ccc(OC)c(OCc2ccccc2)c1,81.8*,0.6,1.9,-0.2,-8.3,-7.2
SMILES,CHOP inhibitor,NOD2 RIPK2 PPI,UPR CHOP act,UPR XBP1 act,TLR9-MyD88 inh,TLR4 MyD88 comp
Cc1cc(C(=O)NC(C)c2ccc3c(c2)OCO3)cs1 (stereo not drawn),73.7*,4.5,0.4,1.1,7.8,6.6
O=C(Nc1cc(Cl)ccc1N1CCOCC1)c1cccnc1Cl,3.3,-1.5,0.0,-1.9,0.7,x
O=C(COC(=O)COc1ccccc1)Nc1ccc(S(=O)(=O)N2CCOCC2)cc1,-11.6,-18.9,0.1,-2.2,3.9,-20.1
O=[N+]([O-])c1ccc(NN=Cc2cccc3ccccc23)nc1,x,8.7,x,x,1.5,x
CCn1c(=O)c(C(=O)Nc2ccccn2)c(O)c2ccccc21,81.4*,-4.5,0.3,-0.2,2.5,2.9
Cc1ccccc1N=CC1=C(O)c2ccccc2C1=O,77.5*,-2.8,-4.8,-6.9,-8.8,-10.5
COc1cccc(-c2nnc3n2N=C(C(C)(C)C)CS3)c1,74.8*,-7.6,-4.8,-2.2,-7.4,-0.5
COc1ccc(-c2nn3c(-c4ccc(F)cc4)nnc3s2)cc1,82.5*,9.4,0.4,5.7,-7.5,12.7
O=C(O)/C=C/C(=O)NCCc1ccccc1,-10.0,-12.2,-0.5,-3.0,2.4,-0.7
Clc1ccsc1-c1ccc2ccccc2n1,89.5*,-2.9,7.7,0.9,3.7,-10.1
COC(=O)c1cc(N2C(=O)C3C(C2=O)C2(C)C=CC3(C)O2)ccc1Cl (stereo not drawn),74.6*,x,-0.7,-2.6,x,-12.5
O=[N+]([O-])c1cccc(-c2nnc(-c3ccccc3)o2)c1,80.1*,-4.5,3.9,0.9,-4.8,2.6
CC(C)(C)c1ccc(C(=O)N2CCCCCC2=O)cc1,89.1*,2.9,-7.1,-3.7,-0.9,-9.8
Cc1ccc(C(=O)CCC(=O)Nc2cc(C)ccn2)cc1,x,-8.8,2.9,5.6,4.2,x
O=C(Nc1ccc(Br)cc1)C(c1ccccc1)c1ccccc1,83.2*,-5.7,0.4,-0.1,-11.1,-10.6
CC(C)(C)C(O)C(Cc1ccccc1Cl)n1cncn1 (stereo not drawn),x,2.1,-0.6,0.0,-3.7,x
O=C(COc1ccccc1)Nc1ccc(OC(F)(F)C(F)F)c(NC(=O)COc2ccccc2)c1,52.4,5.8,-0.9,2.8,8.4,10.1
COc1ccc(OC)c(N=C(N)N=C(N)N)c1,11.8,-3.9,-0.4,0.6,3.7,1.2
CCOC(=O)CSc1nnnn1-c1cc(OC)c(Cl)cc1OC,31.8,-9.1,-1.6,-1.4,-8.2,4.3
CCC(C)n1c(SCc2ccc([N+](=O)[O-])cc2)nc2ccsc2c1=O (stereo not drawn),73.7*,6.8,1.8,1.5,-16.2,0.4
